Laboratory results from ChEMBL document CHEMBL1144710, “epigenetic multiple ligands: mixed histone/protein methyltransferase, acetyltransferase, and class III deacetylase (sirtuin) inhibitors” (J Med Chem, 2008).
Calls of active or inactive are those of the source. Unless noted, no cut-off for these calls is given here.

Experiments:
[1] = molecular target: T1, NAD-dependent protein deacetylase sirtuin-1 (Homo sapiens) (UniProt Q96EB6); assay: Inhibition of human SIRT1 at 25 uM
T1 sequence (whole entry): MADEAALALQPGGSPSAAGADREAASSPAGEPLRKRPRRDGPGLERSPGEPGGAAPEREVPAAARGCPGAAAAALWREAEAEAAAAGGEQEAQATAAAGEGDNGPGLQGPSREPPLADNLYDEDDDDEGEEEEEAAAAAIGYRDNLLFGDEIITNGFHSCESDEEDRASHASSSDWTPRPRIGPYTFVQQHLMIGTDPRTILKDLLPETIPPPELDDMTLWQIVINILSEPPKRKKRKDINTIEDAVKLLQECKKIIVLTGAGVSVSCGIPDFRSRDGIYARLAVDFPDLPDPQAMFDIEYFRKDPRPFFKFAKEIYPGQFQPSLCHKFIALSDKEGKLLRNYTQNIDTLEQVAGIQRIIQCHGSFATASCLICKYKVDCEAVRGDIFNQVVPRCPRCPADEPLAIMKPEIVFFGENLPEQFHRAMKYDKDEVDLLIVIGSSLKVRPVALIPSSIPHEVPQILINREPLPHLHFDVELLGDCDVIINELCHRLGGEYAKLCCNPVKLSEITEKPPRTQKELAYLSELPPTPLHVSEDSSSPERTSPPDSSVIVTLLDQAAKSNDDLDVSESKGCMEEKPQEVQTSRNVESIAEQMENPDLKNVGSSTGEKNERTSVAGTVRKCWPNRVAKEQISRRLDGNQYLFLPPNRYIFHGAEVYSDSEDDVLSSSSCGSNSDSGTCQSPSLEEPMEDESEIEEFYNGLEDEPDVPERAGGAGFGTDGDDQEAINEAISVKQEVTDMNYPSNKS
Summary of the method: (§1)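 Fluorescent two-stage assay. SIRT1 (1 U/well) or SIRT2 (5 U/well) with Fluor de Lys-SIRT1/2 substrate, NAD+ and compound at 25 µM, 37 °C for 2 h. Developer II containing nicotinamide then stopped the reaction and generated signal, read at ex 360/em 460 nm.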

U-937 [2] = assay: Induction of granulocytic differentiation in human U937 cells assessed as CD11c expression at 0.5 uM after 30 hrs; format: functional
Summary of the method: (§2)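 U937 cells treated for 30 h, then stained with PE-conjugated CD11c (PE mouse IgG1 as control) for 30 min at 4 °C in the dark and resuspended in PBS with PI (0.25 µg/mL). Read-out is percent CD11c-positive/PI-negative cells, with dead PI-positive cells excluded. Coloured compounds limited the top dose to 5 µM or lower.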

[3] = molecular target: T2, NAD-dependent protein deacetylase sirtuin-2 (Homo sapiens) (UniProt Q8IXJ6); assay: Inhibition of human SIRT2 at 25 uM; summary of the method: as §1
T2 sequence (whole entry): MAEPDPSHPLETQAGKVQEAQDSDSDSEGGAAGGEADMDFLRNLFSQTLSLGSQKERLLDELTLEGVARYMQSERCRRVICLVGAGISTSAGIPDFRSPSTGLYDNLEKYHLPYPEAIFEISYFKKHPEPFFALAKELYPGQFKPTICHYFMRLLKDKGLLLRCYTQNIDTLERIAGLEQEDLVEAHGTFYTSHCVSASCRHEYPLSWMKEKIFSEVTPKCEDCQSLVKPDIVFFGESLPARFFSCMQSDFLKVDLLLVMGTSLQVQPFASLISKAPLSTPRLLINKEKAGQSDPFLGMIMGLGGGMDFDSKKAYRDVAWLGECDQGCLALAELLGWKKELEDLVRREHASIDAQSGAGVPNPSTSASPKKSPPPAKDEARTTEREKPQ

U-937 [4] = assay: Inhibition of histone H3K4 methylation in human U937 cells at 50 uM after 24 hrs; format: functional, cell-based
Summary of the method: (§3)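 U937 cells treated at 50 µM for 24 h. Histones extracted with Triton buffer, then 0.2 M HCl overnight at 4 °C. 3–10 µg run on 15% SDS-PAGE and immunoblotted with anti-monomethyl-H3K4, monomethyl-H4R3 or dimethyl-H3R17 (1:500, overnight 4 °C), ECL detection. Loading controls: total H4 (H3K4), Ponceau Red (Arg marks).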

[5] = molecular target: Protein arginine N-methyltransferase 1 (Homo sapiens) (UniProt Q99873); assay: Inhibition of human recombinant PRMT1 assessed as nuclear ribonucleoprotein Npl3p methylation at 100 uM
Sequence of Protein arginine N-methyltransferase 1 (Homo sapiens) (Q99873 whole entry, looked up): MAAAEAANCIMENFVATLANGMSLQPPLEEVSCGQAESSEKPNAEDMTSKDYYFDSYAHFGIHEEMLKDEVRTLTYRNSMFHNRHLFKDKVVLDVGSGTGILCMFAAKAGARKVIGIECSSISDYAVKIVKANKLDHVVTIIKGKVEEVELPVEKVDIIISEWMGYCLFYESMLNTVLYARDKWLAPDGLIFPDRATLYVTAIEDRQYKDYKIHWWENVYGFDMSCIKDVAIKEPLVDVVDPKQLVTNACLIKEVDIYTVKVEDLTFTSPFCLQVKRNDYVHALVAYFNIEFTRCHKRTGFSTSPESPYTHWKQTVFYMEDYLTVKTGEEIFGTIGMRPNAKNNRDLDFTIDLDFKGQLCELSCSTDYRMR
Summary of the method: (§4)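 Recombinant enzymes (0.2 µg) with substrate (0.5 µg: Npl3p for PRMT1, PABP1 for CARM1, histone H3 for SET7), 0.5 µM [3H]AdoMet and 100 µM compound in PBS pH 7.4 with 3.3% v/v DMSO, 90 min at 30 °C. Products separated by 10% SDS-PAGE, transferred to PVDF, detected by fluorography on film overnight.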

[6] = molecular target: T3, Histone-lysine N-methyltransferase SETD7 (Homo sapiens) (UniProt Q8WTS6); assay: Inhibition of human recombinant SET7 assessed as histone H3 protein methylation at 100 uM; summary of the method: as §4
T3 sequence (whole entry): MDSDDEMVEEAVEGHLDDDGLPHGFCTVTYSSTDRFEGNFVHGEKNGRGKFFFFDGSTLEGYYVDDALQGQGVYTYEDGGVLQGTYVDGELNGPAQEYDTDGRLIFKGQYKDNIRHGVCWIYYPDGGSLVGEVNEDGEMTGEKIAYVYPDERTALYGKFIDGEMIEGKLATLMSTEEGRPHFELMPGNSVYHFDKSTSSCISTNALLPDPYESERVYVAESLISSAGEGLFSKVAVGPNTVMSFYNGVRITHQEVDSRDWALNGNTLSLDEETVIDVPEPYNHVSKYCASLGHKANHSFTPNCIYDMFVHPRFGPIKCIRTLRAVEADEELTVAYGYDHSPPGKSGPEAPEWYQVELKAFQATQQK

[7] = molecular target: Protein arginine N-methyltransferase 1 (Homo sapiens) (UniProt Q99873); assay: Inhibition of human recombinant PRMT1 assessed as histone H4 methylation at 50 uM
U-937 [8] = assay: Induction of granulocytic differentiation in human U937 cells assessed as CD11c expression at 5 uM after 30 hrs; format: functional; summary of the method: as §2
U-937 [9] = assay: Cell cycle arrest in human U937 cells assessed as accumulation at S phase at 25 uM after 30 hrs; format: functional, cell-based
Summary of the method: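 U937 cells in RPMI with 10% fetal calf serum, HEPES and glutamine, kept at 200000 cells/mL; treated at 25 µM for 30 h, then the distribution across cell cycle phases was analysed.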

U-937 [10] = assay: Induction of apoptosis in human U937 cells at 25 uM after 30 hrs; format: functional
Summary of the method: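 Apoptosis read as caspase 3 activation by FACS, in U937 cells (RPMI, 10% fetal calf serum, 200000 cells/mL) exposed to 25 µM for 30 h.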

U-937 [11] = assay: Inhibition of histone H3R17 methylation in human U937 cells at 50 uM after 24 hrs; format: functional, cell-based; summary of the method: as §3

O=C1/C(=C/c2cc(Br)c(O)c(Br)c2)COC/C1=C\c1cc(Br)c(O)c(Br)c1 was tested, and the inhibition [1] was 62%, the Activity (U-937 [2]) was 59% and the inhibition [3] was 67%. The Activity (U-937 [4]) was “Active”, the Activity [5] was “Active” and the Activity [6] was “Active”. For the same molecule, the inhibition [7] was 91%, the Activity (U-937 [8]) was 96.1% and the Activity (U-937 [9]) was “Active”. The Activity (U-937 [10]) was 27.9% and the Activity (U-937 [11]) was “Active”.
